# MC4R antagonist: blocks human MC4R cAMP signaling; MC4R-expressing cells, MTII-stimulated cAMP, LANCE TR-FRET; P32245; 360,000 tested, 0.48% active; inhibition, % at 6.5 µM;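 active means inhibition above its plate's cutoff, the mean of tested wells on that plate plus 3 SD, cut at about 29% in these data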
# Target sequence (P32245 whole entry, looked up): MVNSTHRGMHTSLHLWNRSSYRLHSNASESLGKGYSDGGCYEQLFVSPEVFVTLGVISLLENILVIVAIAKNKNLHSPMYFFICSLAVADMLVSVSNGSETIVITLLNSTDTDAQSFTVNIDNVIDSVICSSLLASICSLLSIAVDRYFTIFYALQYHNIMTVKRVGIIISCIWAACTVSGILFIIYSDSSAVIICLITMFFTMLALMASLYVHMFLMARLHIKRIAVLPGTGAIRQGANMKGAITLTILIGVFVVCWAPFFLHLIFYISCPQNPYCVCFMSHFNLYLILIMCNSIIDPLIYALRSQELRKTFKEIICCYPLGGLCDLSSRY
#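 System – human MC4R-expressing U2OS cells · Also added – Melanotan II · Dosing – one concentration, 6.5 µM nominal · Timing – 30-min compound, 1-h challenge, 1-h detection, room temperature · Measured by – Eu-cAMP/anti-cAMP TR-FRET, emission 671 nm · Replicates – singlicate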
# MC4R ag barr: human MC4R agonism via beta-arrestin; U2OS MC4R beta-arrestin complementation, luminescence; percent of melanotan II response, DMSO zero; activation, % at 8.9 µM; 360,000 tested, 0.98% active;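 active means activation above a per-plate cutoff, the mean activation of sample wells on that plate plus 3 SD, cut at about 8% in these data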
# TLR4 MyD88 comp: TLR4-MyD88 interaction inhibition in cells; HeLa CL3-4 TLR4/MyD88 BLA complementation, FRET ratio; AID 861; inhibition, % at 8.4 µM; O00206+Q99836; 200,000 tested, 0.18% active; in the data active means inhibition above about 25%
# TLR9-MyD88 inh: TLR9-MyD88 interaction inhibition | inhibition, % at 4.98 µM | 340,000 tested, 0.21% active | CHO BLA complementation TLR9-MyD88, CCF4 FRET ratio | Q9NR96+Q99836;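 active means inhibition above the mean over all tested compounds plus 3 SD, cut at about 21% in these data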
# NOD2-RIPK2 inh: NOD2-RIPK2 protein interaction inhibition | inhibition, % at 4.98 µM | 360,000 tested, 0.38% active | O43353 | CHO BLA complementation NOD2-RIPK2, CCF4 ratio; in the data active means inhibition above about 21%
# cAMP nonselect: counter-screen for MC4R antagonists: nonselective cAMP signaling inhibitors. inhibition, % at 6.5 µM. parental U2OS, forskolin cAMP, LANCE TR-FRET. 1,600 tested, 26% active. AID 602193. shares compounds with MC4R antagonist;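 active means mean inhibition over triplicates above the low-control well mean plus 3 SD, set per campaign, cut at about 13% in these data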;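 further: signal is single emission at 671 nm which falls as cellular cAMP rises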
# MC4R cAMP antag: human MC4R cAMP antagonism confirmation | shares compounds with MC4R antagonist | MC4R-expressing cells, MTII-stimulated cAMP, TR-FRET | inhibition, % at 6.5 µM | 1,600 tested, 27% active; in the data active means inhibition above about 29%
# A number is an active result; n = inactive; x = no result shown. Sampled rows, rich in hits. Any-hit rate of the full collection: about 1.8%.
SMILES,MC4R antagonist,MC4R ag barr,TLR4 MyD88 comp,TLR9-MyD88 inh,NOD2-RIPK2 inh,cAMP nonselect,MC4R cAMP antag
CCNC(=O)COC(=O)c1cc(S(=O)(=O)N2CCCc3ccccc32)ccc1Cl,33,n,x,n,n,25,41
Cc1cccc(NC(=O)NCC2CC2)c1,30.0,n,x,n,n,n,n
CC(Sc1nnc(NC2CCCCC2)s1)C(=O)Nc1ccc2c(c1)C(=O)c1ccccc1C2=O (centres undefined),30,n,n,n,n,n,n
COc1ccc(NC(=O)CCC(=O)NCCO)cc1,37.2,n,n,n,n,n,n
CC(=O)C1=CCC(c2ccccc2)N(S(=O)(=O)c2ccccc2C)C1 (centres undefined),x,x,x,x,n,x,x
Cc1ccc(N=C(NO)c2cnccc2C(F)(F)F)c(C)c1,30.5,n,x,n,n,n,n
Cc1cc(C)n(CC(O)Cn2c3ccc(Cl)cc3c3cc(Cl)ccc32)c(=O)n1 (centres undefined),n,n,n,n,n,x,x
CSCc1ccc(C(=O)Nc2ccc(C(N)=O)cc2)cc1,31,n,n,n,n,n,n
CCCCCNc1ncnc2c(C)[nH]nc12,x,x,x,x,n,x,x
COC(=O)[C@@]12C[C@@H](CC(=O)N3CCOCC3)C(=O)N(Cc3cccc4ccccc34)C1=CCC(C)(C)C2,x,x,x,x,n,x,x
CCc1ccc(C2CC(c3ccc(Cl)cc3)n3nc(N)nc3N2)cc1 (centres undefined),n,n,n,n,n,x,x
CCOC(=O)Cc1ccc(NC(=O)c2cccc([N+](=O)[O-])c2)cc1,n,n,n,n,n,x,x
Cc1cc(Oc2ccc(C)c(Cl)c2)nc(SCC(=O)c2ccccc2)n1,45.0,n,n,n,n,22.8,47.0
Cc1nc(NC(=O)COC(=O)c2cc3c(s2)CCC(C)C3)c(Cl)cc1Cl (centres undefined),n,n,n,n,n,x,x
CC1(C(=O)Nc2ccc3c(c2)OCCO3)CCC(=O)N1CCOc1ccccc1 (centres undefined),x,x,x,x,n,x,x
O=C(NCc1ccccc1Br)c1ccc2c(c1)OCCO2,n,n,x,n,n,x,x
O=c1c(Cc2c(F)cccc2Cl)c(O)ccn1CCCN1CCOCC1,30.5,n,n,n,n,n,n
COc1cccc(/C=C/C2=CC(C)(C)NC(=S)N2)c1,28.7,n,n,n,n,n,n
CCc1ccc(C(O)c2ncc(-c3ccccc3F)[nH]2)cc1 (centres undefined),n,n,x,x,n,x,x
O=C(O)c1cc(-c2cccnc2)nc2ccc(Br)cc12,48.6,n,n,n,n,41.6,67.6
CCc1ccc(OCC(=O)NCCOc2ccccc2)cc1,n,n,n,n,n,x,x
CC(C)(C)OC(=O)NCc1ccc(NC(=O)c2nc[nH]c2C(=O)N[C@@H](Cc2ccccc2)C(=O)OCc2ccccc2)cc1,62.8,94.6,x,n,n,n,36.1
O=C1N/C(=N\N=C\c2ccco2)SC1Cc1ccccc1[N+](=O)[O-] (centres undefined),n,n,x,n,n,x,x
O=C(O)c1ccc(NC(=O)c2cccc(S(=O)(=O)Nc3ccc(C(=O)O)cc3)c2)cc1,n,n,x,n,n,x,x
CCOc1ccccc1/C=C(\C#N)C(=O)Nc1cccc(C(=O)O)c1,38.0,n,x,n,n,n,n
SMILES,MC4R antagonist,MC4R ag barr,TLR4 MyD88 comp,TLR9-MyD88 inh,NOD2-RIPK2 inh,cAMP nonselect,MC4R cAMP antag
Cc1cc(-c2n[nH]c(=S)n2/N=C/c2ccc(Br)s2)n[nH]1,n,n,n,n,n,x,x
CCC(C)[C@H](NC(=O)C1(c2ccccc2)CCN(C(=O)OC(C)(C)C)CC1)C(=O)N[C@@H](C(=O)O)c1ccccc1 (some centres undefined),n,n,x,n,n,x,x
COc1cc2c3nnc(-c4ccccc4)c-3cn(Cc3ccc(F)cc3)c2cc1OC,n,n,n,n,n,x,x
N#Cc1c(SC(C(=O)O)c2ccccc2)nc2c(c1-c1cccs1)CCCC2 (centres undefined),31,n,x,n,n,18,n
COc1ccccc1C(=O)NCCC(=O)NCC(C)(C)N1CCOCC1,n,n,x,n,n,x,x
CSc1ncccc1C(=O)OC(C)C(=O)Nc1cccc(S(=O)(=O)N2CCOCC2)c1 (centres undefined),n,n,x,n,n,x,x
OCCCc1nc2n(n1)C(c1cccs1)C=C(c1ccccc1)N2 (centres undefined),x,x,n,x,x,x,x
C=C(C)CN(CC)C(=O)CCc1nnc(CCCc2ccccc2)o1,31,n,n,n,n,n,n
CC(=O)c1ccc(S(=O)(=O)NC2CCCCCCC2)cc1,35,n,x,n,n,n,n
c1ccc(CNc2nc(-c3ccccc3)nc3ccccc23)cc1,n,n,x,n,n,x,x
Cc1nc(C(F)(F)F)ccc1C(=O)N1CCC1(C)C(=O)NCc1cccs1 (centres undefined),n,n,x,x,n,x,x
O=C(CCC(=O)c1ccc(F)cc1)OC1CCOC1=O (centres undefined),32.6,n,n,n,n,21.5,37.1
O=C(O)c1cc(-c2ccc3c(c2)OCO3)nc2ccc(Br)cc12,37.0,n,n,n,n,n,29.6
O=C(O)c1cc2c(cc1NC(=O)C1CCCC1)OCCO2,n,n,x,n,n,x,x
COC(=O)CSc1nnc(-c2ccc(NS(=O)(=O)c3ccccc3)cc2)o1,68,n,n,n,n,n,37
N#Cc1c(-c2cccs2)nc(SCc2ccc(Cl)cc2)[nH]c1=O,58,n,n,n,n,43,80
COc1ccc(-c2sc3cc4c(cc3c2C#CC2(O)CCCCC2)OCO4)cc1,n,n,x,n,n,x,x
COc1cccc(CC(=O)Nc2nc(-c3cc(OC)ccc3OC)cs2)c1,34,n,n,n,n,n,n
CC1CCC2(CC1)NC(=O)N(CC(=O)NC(=O)Nc1ccc3c(c1)OCCO3)C2=O (centres undefined),29.5,n,x,n,n,n,n
O=C(O)c1cc(-c2cccs2)nc2ccc(Br)cc12,110.6,n,x,n,n,98.2,152.6
CC(C)(C)c1ccc(C(=O)O)c(C(=O)c2ccccc2)c1,30.7,n,n,n,n,n,n
CC(C)(C)NC(=O)NC(=O)COC(=O)CNC(=O)c1cc(Cl)cc([N+](=O)[O-])c1,29.6,n,n,n,n,n,n
COc1ccccc1NC(=O)NNC(=O)c1cc2ccccc2cc1O,n,n,x,n,n,x,x
Cc1ccc(-c2nn(-c3ccccc3)cc2NC(=O)CCl)cc1,36.8,n,n,n,n,n,41.1
CS(=O)(=O)c1ccc(C(=O)N2CCN(S(=O)(=O)c3ccc(C4CCCCC4)cc3)CC2)cc1,n,n,x,n,n,x,x
Cc1csc(=O)n1CC(=O)OCC(=O)Nc1ccc(F)c(F)c1F,n,n,x,n,n,x,x

# High-throughput results: PubChem BioAssay, The Scripps Research Institute Molecular Screening Center
